Results published in paper PMC10621021 (ACS Omega, 2023).
pIC50: −log10 of the molar value. Several values for one entry are separate records, joined by “and”; a condition that tells them apart may be missing. Equal entries are not always repeated.

What was measured:
[1] = tested on: amastigote stages of Leishmania major; conditions: cited from earlier work
[2] = tested on: L. amazonensis promastigotes; assay: Antileishmanial activity against promastigotes of L. amazonensis; type: cell-based, Leishmania amazonensis; conditions: for pIC50: Leishmania amazonensis, 72 h, read-out: Promastigotes IC50, L. amazonensis promastigotes, MTT, 72 h, 6.25–100 μM; for antileishmanial activity on promastigotes (in words): L. amazonensis promastigotes, up to 100 μM
How it was run: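 Log-phase promastigotes at 2 × 10^6 cells/mL exposed to compound 6.25–100 μM for 72 h at 25 °C. MTT (5 mg/mL solution) added for 4 h, absorbance read at 570 nm. Viability is expressed relative to untreated parasites. IC50 from three independent experiments; miltefosine was the reference.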

[3] = tested on: HEPG2; assay: MTT cell viability, HEPG2; type: cell-based, human; conditions: 25 μM
[4] = tested on: MDA-MB-231; assay: MTT cell viability, MDA-MB-231; type: cell-based, human; conditions: 25 μM
[5] = tested on: intracellular amastigotes of L. amazonensis RFP; type: cell-based, Leishmania amazonensis; conditions: for antileishmanial activity on amastigotes (in words): L. amazonensis intracellular amastigotes, up to 100 μM
How it was run: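 BALB/c peritoneal macrophages (3% thioglycolate-elicited), adherent, infected 10:1 with stationary-phase RFP-transfected L. amazonensis IFLA/BR/67/PH8 promastigotes. After 4 h, wash, then compound 12.5–100 μM for 72 h at 33 °C, 5% CO2. Lysis in deionized water, fluorescence Ex 540/Em 600 nm. IC50 from mean of three independent experiments.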

Structure (SMILES) | cytotoxicity on HEP-G2 (in words) [3] | cytotoxicity on MDA-MB-231 (in words) [4] | antileishmanial activity on promastigotes (in words) [2] | antileishmanial activity on amastigotes (in words) [5] | also measured
Cc1ccc(-c2c(-c3ccccc3)nc3ccccn23)cc1 [Compound 2, 2-phenyl-3-(p-tolyl)imidazo[1,2-a]pyridine] |  |  |  |  | pIC50 [1]: 5.40
CC(C)(C)CC(C)(C)Nc1c(-c2ccc3c(c2)OCO3)nc2ncccn12 [Compound 14, 2-(benzo[d][1,3]dioxol-5-yl)-N-(2,4,4-trimethylpentan-2-yl)imidazo[1,2-a]pyrimidin-3-amine] |  |  |  |  | pIC50 [2]: 4.34
CC(C)(C)CC(C)(C)Nc1c(-c2ccccc2)nc2ncccn12 [Compound 18, 2-phenyl-N-(2,4,4-trimethylpentan-2-yl)imidazo[1,2-a]pyrimidin-3-amine] | no any significant cytotoxicity | no any significant cytotoxicity |  |  | 
COc1ccc(-c2nc3ncccn3c2NC(C)(C)CC(C)(C)C)cc1O [Compound 22, 2-methoxy-5-(3-((2,4,4-trimethylpentan-2-yl)amino)imidazo[1,2-a]pyrimidin-2-yl)phenol] | no any significant cytotoxicity | no any significant cytotoxicity | not tolerated for the antileishmanial activity | not tolerated for the antileishmanial activity | 
CC(C)(C)CC(C)(C)Nc1c(-c2cccc([N+](=O)[O-])c2)nc2ncccn12 [Compound 23, 2-(3-nitrophenyl)-N-(2,4,4-trimethylpentan-2-yl)imidazo[1,2-a]pyrimidin-3-amine] |  |  | did not show any biological activity | did not show any biological activity | 
CC(C)(C)CC(C)(C)Nc1c(-c2cccc(C#N)c2)nc2ncccn12 [Compound 24, 3-(3-((2,4,4-trimethylpentan-2-yl)amino)imidazo[1,2-a]pyrimidin-2-yl)benzonitrile] | no any significant cytotoxicity | no any significant cytotoxicity |  |  | pIC50 [2]: > 5.00; Selectivity Index ([5]; SI: CC50 in peritoneal macrophages/IC50 in intracellular amastigotes): 10 and > 10
CC(C)(C)CC(C)(C)Nc1c(-c2cccnc2)nc2ncccn12 [Compound 25, 2-(pyridin-3-yl)-N-(2,4,4-trimethylpentan-2-yl)imidazo[1,2-a]pyrimidin-3-amine] | no any significant cytotoxicity | no any significant cytotoxicity | evaded the activity | evaded the activity | 
CC(C)(C)CC(C)(C)Nc1c(-c2cccs2)nc2ncccn12 [Compound 26, 2-(thiophen-2-yl)-N-(2,4,4-trimethylpentan-2-yl)imidazo[1,2-a]pyrimidin-3-amine] |  |  |  | showed an effect on L. amazonensis amastigotes only | 
CCCCc1nc2ncccn2c1NC(C)(C)CC(C)(C)C [Compound 27, 2-butyl-N-(2,4,4-trimethylpentan-2-yl)imidazo[1,2-a]pyrimidin-3-amine] |  |  | moderate activity | moderate activity | 
CCCCCCCCc1nc2ncccn2c1NC(C)(C)CC(C)(C)C [Compound 28, 2-octyl-N-(2,4,4-trimethylpentan-2-yl)imidazo[1,2-a]pyrimidin-3-amine] |  |  | moderate activity | moderate activity | 
